Compound activity from PubChem.
SENP6 inh = inhibitors of human SENP6 protease. inhibition, % at 10 µM. AID 2599. actives 1.8% (n = 330,000). Recombinant SENP6 catalytic domain, aminoluciferin luminescence;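 active = inhibition above about 50% at the single tested dose, limit read from the data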;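 note: plate controls were DMSO wells with enzyme for no effect and DMSO wells lacking enzyme for full effect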
SENP7 block = blocks the human protease SENP7; Q9BQF6; recombinant SENP7, Z-RLRGG-aminoluciferin luminescence, 40 min; inhibition, % at 5 µM; actives 1.5% (n = 330,000); AID 434973;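 active = inhibition above about 50% at the single test dose, limit read from the data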;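 note: plate controls were DMSO with enzyme for no effect and no enzyme buffer wells for full effect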
Target sequence (Q9BQF6 706-1050 limits assumed): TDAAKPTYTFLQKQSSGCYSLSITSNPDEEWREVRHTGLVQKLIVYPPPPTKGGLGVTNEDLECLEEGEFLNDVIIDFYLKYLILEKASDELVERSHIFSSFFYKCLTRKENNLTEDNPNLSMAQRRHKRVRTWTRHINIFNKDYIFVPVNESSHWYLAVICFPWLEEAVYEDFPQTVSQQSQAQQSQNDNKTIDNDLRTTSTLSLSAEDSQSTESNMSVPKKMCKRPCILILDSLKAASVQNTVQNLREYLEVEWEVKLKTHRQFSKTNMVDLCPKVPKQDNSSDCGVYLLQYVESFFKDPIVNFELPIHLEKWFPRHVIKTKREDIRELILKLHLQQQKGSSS
Apaf-1 inh = blocks human Apaf-1 apoptosome activity | O14727 | reconstituted apoptosome caspase-3 activity, DEVD-Rh110 fluorescence | inhibition, % at 20 µM | actives 0.71% (n = 330,000) | AID 489030; active = inhibition of at least 40% at 20 µM;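 note: plate controls were DMSO wells for no effect and DEVD-CHO caspase inhibitor wells for full effect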
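System – cell-free apoptosome with Apaf-1, procaspase-3 and caspase-9 · Buffer or medium – pH 7.5 Hepes buffer with CHAPS, BSA, DTT · Also added – cytochrome c with DEVD-Rh110 · Times – 30 min compound preincubation, 50 min activation, room temperature · Technique – Rh110 fluorescence intensity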
SENP8 block-1 = SENP8 protease inhibition | Q96LD8 | purified SENP8, Z-RLRGG-aminoluciferin cleavage, luminescence | inhibition, % at 10 µM | actives 1.2% (n = 330,000); in the data active = inhibition above about 50%
UBC13 inh = human UBC13 polyubiquitination inhibition; actives 0.47% (n = 330,000); P61088; UBC13 polyubiquitin chain formation, TR-FRET; inhibition, % at 20 µM; in the data active = inhibition above about 45%, passing the limit was not always enough
Target sequence (P61088 whole entry, looked up): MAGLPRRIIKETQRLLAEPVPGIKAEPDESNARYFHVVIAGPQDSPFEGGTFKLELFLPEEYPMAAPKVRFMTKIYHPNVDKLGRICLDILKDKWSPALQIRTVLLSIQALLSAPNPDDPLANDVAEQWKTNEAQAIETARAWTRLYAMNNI
SENP8 block-2 = SENP8 (human) protease inhibition. Q96LD8. recombinant SENP8, Nedd8 substrate fluorescence. inhibition, % at 20 µM. actives 0.64% (n = 360,000). AID 602440; in the data active = inhibition mostly above about 40%, no sharp cut-off; inactive = mostly below about 27%
Apaf-1 inh conf2 = Apaf-1 inhibition, single-dose confirmed | actives 25% (n = 1,800) | reconstituted apoptosome, caspase-3 DEVD-Rh110 fluorescence | inhibition, % at 20 µM | AID 504614 | shares compounds with Apaf-1 inh;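 active = mean inhibition of at least 40% at 20 µM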;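 note: plate controls were DMSO wells for no effect and DEVD-CHO caspase inhibitor control wells for full effect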
Rh110 quench = counter-screen for Apaf-1 inhibitors: fluorescence interference | shares compounds with Apaf-1 inh | 1,800 tested, under 10 active | AID 504615 | Rh110 fluorescence interference, quenched caspase reaction | activation (fluorescence interference), % at 20 µM;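 active = signal rise of 40% or more at 20 µM, treated as a fluorescence artifact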
Fluor interf inh = counter-screen for Apaf-1 inhibitors: fluorescence interference, dose response; shares compounds with Apaf-1 inh; fluorescence interference counterscreen, Apaf-1 assay format; IC50, µM; 460 tested, under 10 active; AID 588538; call rule not given here
SENP8 inh conf = confirmation of human SENP8 protease inhibitors; inhibition, % at 25 µM; shares compounds with SENP8 block-2; purified SENP8, Nedd8-AMC/pro-Nedd8 cleavage fluorescence, 30 min; actives 15% (n = 1,400); in the data active = inhibition mostly above about 39%, no sharp cut-off; inactive = mostly below about 34%
An asterisk follows results filed as active; · = not tested or not shown. Shown are actives, neighbours in structure and some others; about 3% of the full set was active somewhere.

SMILES	SENP6 inh	SENP7 block	Apaf-1 inh	SENP8 block-1	UBC13 inh	SENP8 block-2	SENP8 inh conf	others
COc1ccc(C(C(=O)c2ccccc2)c2ccccc2)cc1 (centres undefined)	·	·	·	·	·	13.6	·
CN(C)C(=O)c1cccc(-c2cnc3c(NC=O)cc(-c4ccc(N(C)C)cc4)cn23)c1	·	·	·	·	·	-213.5	·
O=S(=O)(O)c1cc(O)c2c(O)c(N=Nc3cc(Cl)ccc3O)c(S(=O)(=O)O)cc2c1	27.9	10.0	9.2	19.6	-53.0	29.8	·
Cc1ccc(-c2nc3cc(C)c(Br)c(C)n3c2CC(C)(C)C)cc1	·	·	·	·	·	13.1	·
COc1ccc(CNC(=O)Nc2cc(C)cc(C)c2)cc1	1.4	-3.5	-5.2	-10.9	-7.6	42.9*	0.7
Cc1ccc(-c2cn3cccc(C)c3n2)cc1	·	·	·	·	·	-206.7	·
O=[N+]([O-])c1cc(F)c2cccnc2c1O	7.0	10.0	64.2*	-3.0	-99.2	52.0*	92.5*	Apaf-1 inh conf2=29.3;Rh110 quench=8.3
NC(=S)Nc1cccc2cnccc12	1.9	4.7	-6.9	0.5	0.4	-0.6	·
O=C(Nc1ccc(F)c(Cl)c1)c1cc(C2CCCCN2C(=O)c2ccc3c(c2)CCO3)on1 (centres undefined)	·	·	·	·	·	4.7	·
CCC(=O)NC(=S)Nc1ccc(NC(=O)c2ccc([N+](=O)[O-])cc2Cl)cc1	5.4	1.2	6.1	6.6	1.5	42.6*	7.9
CCn1c2ccc(C)cc2c2nnc(NN)nc21	3.8	8.3	-7.1	0.4	-9.7	68.9*	20.9
Cc1ccc(C(=O)Nc2c(-c3ccc(Cl)cc3)[nH][nH]c2=O)cc1	·	·	·	·	·	46.7*	30.4
O=C1CCC2(CC1)NC(=O)N(c1ccccc1)N2	2.8	9.8	-1.3	5.3	0.1	36.7*	-6.8
CCCCOCCCNC(=O)C[C@@H]1C[C@@]2(C(=O)OCC)CCC=C2N(Cc2cccc3ccccc23)C1=O	·	·	·	·	·	5.0	·
CC(=O)C1=C(C)OC2(O)c3ccccc3C(=O)C12O (centres undefined)	36.6	42.9	92.7*	23.1	-44.7	88.0*	94.5*	Apaf-1 inh conf2=90.1*;Rh110 quench=3.7;Fluor interf inh=>100
CCCCC[n+]1ccn(C2=C([O-])c3ccccc3C(=O)/C2=N\S(=O)(=O)c2ccc(Br)cc2)c1	34.6	6.5	61.0*	15.8	-114.8	80.1*	·	Apaf-1 inh conf2=43.2*;Rh110 quench=4.5;Fluor interf inh=>100
CC1CCCN(c2cc(N(C)CCO)c([N+](=O)[O-])c3nonc23)C1 (centres undefined)	-5.7	1.2	1.9	0.8	-77.7	48.8*	1.2
NC(=O)[C@H](Cc1cc2ccccc2s1)NC(=O)[C@@H]1CC2(CC(c3cccc(NC(=O)[C@@H]4CCC(=O)N4)c3)=NO2)CN1C(=O)/C=C/c1c(F)cccc1Cl (some centres undefined)	3.4	6.2	46.9*	8.5	-16.4	7.5	·	Apaf-1 inh conf2=16.3;Rh110 quench=12.7
CC(C)CSc1nnc2c3ccccc3n(C)c2n1	49.9	14.8	5.7	34.6	12.2	-4.8	·
CC(C)C(=O)Nc1cccc(-c2nc3ccccc3o2)c1	-2.2	-1.4	10.3	3.6	2.8	-15.1	·
O=C(O)c1ccc(N/N=C2/CCSc3ccc(F)cc32)cc1	-18.9	5.9	3.7	-6.0	1.3	-24.2	·
CCNC(=O)C1(C)CCCN(C(=O)c2ccccc2Br)C1 (centres undefined)	·	·	·	·	·	7.2	·
COc1ccc(NC(=O)[C@@H](NC(=O)N2C[C@H]3C[C@@H](C2)c2cccc(=O)n2C3)C(C)C)cc1OC	4.5	-3.8	61.7*	3.9	-2.3	45.1*	10.1	Apaf-1 inh conf2=7.4;Rh110 quench=1.1
CC(=O)OCCCNc1cc(Sc2nc3ccccc3s2)c2nonc2c1[N+](=O)[O-]	83.8*	80.7*	95.7*	91.7*	-44.7	59.5*	35.4	Apaf-1 inh conf2=28.6;Rh110 quench=0.6
CCc1nc2c(OCC(=O)C(C)(C)C)cccn2c1N(C)C(=O)c1ccc(C)cc1	·	·	·	·	·	15.1	·
